Assay results collected from several papers.
Each line is one published result; the experiments were not run side by side.
Target: Serine/threonine-protein kinase Nek7 (NEK7, Homo sapiens, UniProt Q8TDX7)

| SMILES | test | conditions | quantity | result |
| --- | --- | --- | --- | --- |
| COc1ncccc1-c1cnn2ccc(N3CCN(C(=O)OC(C)C)CC3)nc12 | binding, competition with immobilised ligand | 1 µM | remaining binding | 100% |
| Cn1cc(-c2cccc(N3CCc4c(sc5c4CC(C)(C)C5)C3=O)c2CO)cc(Nc2ccncn2)c1=O | enzyme activity, inhibitor | 1 µM | inhibition | 1% |
| Nc1ncc(-c2nc(N3CCOCC3)nc(N3CCOCC3)n2)c(C(F)F)n1 | binding, competition with immobilised ligand | 10 µM | remaining binding | 70% |
| COc1cc(Nc2ncc(F)c(Nc3ccc4c(n3)NC(=O)C(C)(C)O4)n2)cc(OC)c1OC | binding, competition with immobilised ligand | 10 µM | inhibition | 100% |
| N#CC1(c2ccccn2)CCN(Cc2cc(C(=O)O)c(=O)n3ccccc23)CC1 | cell-free assay, competition with immobilised ligand | 1 µM | remaining binding | 100% |
| CC(C)(C)c1cc(C=C(C#N)C#N)cc(Br)c1O | enzyme activity, inhibitor | 0.5 µM | remaining activity | 89.5% |
| Cc1nn(C)cc1-c1nc2c(N3CCN(Cc4ccc(Cl)cc4)CC3)c(Cl)cnc2[nH]1 | binding, competition with immobilised ligand | 1 µM | remaining binding | 100% |
| Cn1cc(-c2cc(F)cc(N3CCn4c(cc5c4CCCC5)C3=O)c2CO)cc(Nc2ccc(N3CCN(C4COC4)CC3)cn2)c1=O | enzyme activity, inhibitor | 0.1 µM | inhibition | 10% |
| O=c1[nH]c2ccccc2n1C1CCN(Cc2ccc(-c3[nH]c4cc5ncnc5cc4nc3-c3ccccc3)cc2)CC1 | cell-free assay | 0.5 µM | remaining signal | 99.6% |
| Cn1cncc1[C@](O)(COc1ccc(C#N)cc1-c1ccc(OC(F)(F)F)cc1)c1ccc(C#N)cc1 | cell-free assay, competition with immobilised ligand | 1 µM | remaining binding | 46% |
